Measurements from ChEMBL document CHEMBL4402603, “Structure-Activity Relationship of SPOP Inhibitors against Kidney Cancer” (J Med Chem, 2020).
pIC50: −log10 of the molar value.

How the values were obtained:
[1] = tested on: A498; assay: Antiproliferative activity against human A498 cells assessed as reduction in cell viability at 30 uM incubated for 72 hrs by MTT assay relative to control; assay type: functional; settings: A498, 72 h
Method in brief: (§1)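 MTT read-out. Cells seeded at 1,000-2,200/well, grown 12 hr at 37 °C, then compound added for 72 hr. MTT for 4 hr, formazan dissolved in DMSO, absorbance at 490 nm. Untreated-cell OD taken as 100% proliferation; inhibition reported at 30 μM.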

[2] = tested on: OS-RC-2; assay: Antiproliferative activity against human OS-RC2 cells assessed as reduction in cell viability at 30 uM incubated for 72 hrs by MTT assay relative to control; assay type: functional; settings: OS-RC-2, 72 h; method in brief: as §1
[3] = target: Speckle-type POZ protein (Homo sapiens) (UniProt O43791); assay: Binding affinity to recombinant N-terminal GST/His-tagged MATH binding domain SPOP (unknown origin) expressed in Escherichia coli BL21 (DE3) assessed as change in melting temperature at 10 fold compound incubated for 15 mins by nano differential scanning fluorimetry (reference value: -1.7 degreeC)
Chain of Speckle-type POZ protein (Homo sapiens) (O43791 whole entry, the tested form may be a part): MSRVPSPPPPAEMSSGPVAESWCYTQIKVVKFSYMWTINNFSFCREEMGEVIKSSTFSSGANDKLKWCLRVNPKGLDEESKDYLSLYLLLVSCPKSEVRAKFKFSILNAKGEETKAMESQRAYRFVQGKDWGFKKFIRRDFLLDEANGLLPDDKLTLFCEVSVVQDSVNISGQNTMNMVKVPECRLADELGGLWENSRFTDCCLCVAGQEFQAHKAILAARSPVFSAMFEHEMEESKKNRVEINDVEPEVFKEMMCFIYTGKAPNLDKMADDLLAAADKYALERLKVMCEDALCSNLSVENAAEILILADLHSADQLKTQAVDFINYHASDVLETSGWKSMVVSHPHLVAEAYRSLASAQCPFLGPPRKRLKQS

[4] = tested on: A498; assay: Antiproliferative activity against human A498 cells assessed as reduction in cell viability incubated for 72 hrs by MTT assay; assay type: functional, cell-based; settings: A498, 72 h
Method in brief: (§2)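 MTT read-out. Cells seeded at 1,000-2,200/well, grown 12 hr at 37 °C before compound, then exposed 72 hr. MTT for 4 hr, formazan dissolved in DMSO, A490 read. Untreated cells = 100% proliferation. IC50 quantitated; mean ± SD, n = 3.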

[5] = tested on: OS-RC-2; assay: Antiproliferative activity against human OS-RC2 cells assessed as reduction in cell viability incubated for 72 hrs by MTT assay; assay type: functional, cell-based; settings: OS-RC-2, 72 h; method in brief: as §2
[6] = target: Speckle-type POZ protein (Homo sapiens) (UniProt O43791); assay: Binding affinity to recombinant N-terminal GST/His-tagged MATH binding domain SPOP (unknown origin) expressed in Escherichia coli BL21 (DE3) assessed as change in melting temperature at 20 fold compound incubated for 15 mins by nano differential scanning fluorimetry (reference value: -3.8 degreeC)
[7] = target: Speckle-type POZ protein (Homo sapiens) (UniProt O43791); assay: Binding affinity to recombinant N-terminal GST/His-tagged SPOP (unknown origin) MATH binding domain expressed in Escherichia coli BL21 (DE3) assessed as change in melting temperature at 5 fold compound by SYPRO Orange dye based differential scanning fluorimetry (reference value: -1.7 degreeC)

ΔTm [3] [°C] | ΔTm [6] [°C] | ΔTm [7] [°C] | SMILES | inhibition at 30 µM [1] [%] | inhibition at 30 µM [2] [%] | pIC50 [4] | pIC50 [5]
– | – | – | Cc1cccn2c(=O)c3cc(C(=O)NCCCN4CCOCC4)c(=N)n(-c4ccc(Cl)cc4)c3nc12 | 17 | 38 | – | –
– | – | – | Cc1cccn2c(=O)c3cc(C(=O)NCCCN4CCOCC4)c(=N)n(CCN4CCOCC4)c3nc12 | 35 | 40 | – | –
– | – | – | Cc1cccn2c(=O)c3cc(C(=O)NCCCN4CCOCC4)c(=N)n(C(C)C)c3nc12 | 11 | 15 | – | –
– | – | – | Cc1cccn2c(=O)c3cc(C(=O)NCCCN4CCOCC4)c(=N)n(CCOc4ccccc4)c3nc12 | 50 | 36 | – | –
– | – | – | C#CCn1c(=N)c(C(=O)NCCCN2CCOCC2)cc2c(=O)n3cccc(C)c3nc21 | 37 | 37 | – | –
– | – | – | CCOC(=O)c1cc2c(=O)n3cccc(C)c3nc2n(Cc2ccco2)c1=N | 59 | 56 | – | –
– | – | – | Cc1cccn2c(=O)c3cc(C(=O)O)c(=N)n(CCc4cccs4)c3nc12 | 25 | 37 | – | –
– | – | – | Cc1ccn2c(=O)c3cc(C(=O)NCCCN4CCOCC4)c(=N)n(CCc4cccs4)c3nc2c1 | 75 | 77 | – | –
1.8 | 2.1 | 2 | Cc1ccc(CCn2c(=N)c(C(=O)NCCCN3CCOCC3)cc3c(=O)n4cccc(C)c4nc32)cc1 | 91 | 94 | 5.68 | 5.24
– | – | – | CCOC(=O)c1cc2c(=O)n3cccc(C)c3nc2n(CCc2ccccc2)c1=N | 24 | 20 | – | –
– | – | – | Cc1cccn2c(=O)c3cc(C(=O)NCCCN4CCOCC4)c(=N)n(CCc4c[nH]c5ccccc45)c3nc12 | 55 | 51 | – | –
– | – | – | Cc1cccn2c(=O)c3cc(C(=O)NCC4CCCO4)c(=N)n(CCc4cccs4)c3nc12 (stereo not given) | 86 | 83 | – | –
– | – | – | Cc1cccn2c(=O)c3cc(C(=O)O)c(=N)n(C(C)C)c3nc12 | 18 | 22 | – | –
– | – | – | CCN(CC)CCNC(=O)c1cc2cccnc2n(CCc2ccccc2)c1=O | 13 | 30 | – | –
2.3 | 3.7 | – | Cc1cccn2c(=O)c3cc(C(=O)O)c(=N)n(CCc4ccccc4)c3nc12 | 13 | 28 | – | –
– | – | – | CCOC(=O)c1cc2cnccc2n(CCc2ccccc2)c1=O | 14 | 15 | – | –
– | – | – | CCOC(=O)c1cc2c(=O)n3cccc(C)c3nc2n(Cc2ccccc2)c1=N | 24 | 26 | – | –
2.8 | 2.6 | – | Cc1cccn2c(=O)c3cc(C(=O)NCCCc4ccccc4)c(=N)n(CCc4cccs4)c3nc12 | 62 | 58 | – | –
– | – | – | Cc1cccn2c(=O)c3cc(C(=O)NCCCN4CCOCC4)c(=N)n(C4CCCCC4)c3nc12 | 37 | 22 | – | –

ΔTm [3] [°C] | ΔTm [6] [°C] | ΔTm [7] [°C] | SMILES | inhibition at 30 µM [1] [%] | inhibition at 30 µM [2] [%] | pIC50 [4] | pIC50 [5]
– | – | – | Cc1cccn2c(=O)c3cc(C(=O)NCCCN4CCOCC4)c(=N)n(-c4ccccc4)c3nc12 | 12 | 23 | – | –
– | – | – | O=C(NCCc1ccc(F)cc1)c1cc2cnccc2n(CCc2ccccc2)c1=O | 25 | 16 | – | –
– | – | – | Cc1cccn2c(=O)c3cc(C(=O)O)c(=N)n(-c4ccccc4)c3nc12 | 24 | 16 | – | –
– | – | – | O=C(O)c1cc2cccnc2n(CCc2ccccc2)c1=O | 33 | 24 | – | –
– | – | – | CCCn1c(=N)c(C(=O)O)cc2c(=O)n3cccc(C)c3nc21 | 21 | 29 | – | –
– | – | – | Cc1cccn2c(=O)c3cc(C(=O)NCCCN4CCOCC4)c(=N)n(Cc4ccncc4)c3nc12 | 48 | 35 | – | –
2.5 | 3.6 | 2.7 | COc1ccc(CCn2c(=N)c(C(=O)NCCCN3CCOCC3)cc3c(=O)n4cccc(C)c4nc32)cc1 | 90 | 88 | 5.55 | 5.19
– | – | – | CCCn1c(=N)c(C(=O)NCCCN2CCOCC2)cc2c(=O)n3cccc(C)c3nc21 | 57 | 66 | 5.19 | 5.28
– | – | – | CCCn1c(=N)c(C(=O)OCC)cc2c(=O)n3cccc(C)c3nc21 | 38 | 35 | – | –
– | – | – | CCN(CC)CCNC(=O)c1cc2cnccc2n(CCc2ccccc2)c1=O | 38 | 11 | – | –
– | – | – | Cc1cccn2c(=O)c3cc(C(=O)NCCCN4CCOCC4)c(=N)n(Cc4ccccc4)c3nc12 | 58 | 46 | – | –
– | – | – | Cc1cccn2c(=O)c3cc(C(=O)NCCCN4CCOCC4)c(=N)n(CCCN4CCOCC4)c3nc12 | 27 | 35 | – | –
– | – | – | CCOC(=O)c1cc2c(=O)n3cccc(C)c3nc2n(C(C)C)c1=N | 27 | 23 | – | –
3.5 | 3.7 | – | Cc1cccn2c(=O)c3cc(C(=O)NCCc4ccccc4)c(=N)n(CCc4cccs4)c3nc12 | 85 | 52 | 5.30 | 4.62
– | – | – | Cc1cccn2c(=O)c3cc(C(=O)NCCCN4CCOCC4)c(=N)n(CCCc4ccccc4)c3nc12 | 90 | 91 | 5.59 | 5.29
2.4 | 3.5 | – | Cc1cccn2c(=O)c3cc(C(=O)NCCCN4CCOCC4)c(=N)n(CCc4ccc(Cl)cc4)c3nc12 | 90 | 97 | 5.64 | 5.40
– | – | – | Cc1cccn2c(=O)c3cc(C(=O)NCCCN4CCOCC4)c(=N)n(C)c3nc12 | 59 | 62 | – | –
– | – | – | Cc1ccc(CCn2c(=N)c(C(=O)O)cc3c(=O)n4cccc(C)c4nc32)cc1 | 51 | 31 | – | –
– | – | – | Cc1cccn2c(=O)c3cc(C(=O)NCCO)c(=N)n(CCc4cccs4)c3nc12 | 83 | 81 | – | –

ΔTm [3] [°C] | ΔTm [6] [°C] | ΔTm [7] [°C] | SMILES | inhibition at 30 µM [1] [%] | inhibition at 30 µM [2] [%] | pIC50 [4] | pIC50 [5]
– | – | – | Cc1cccn2c(=O)c3cc(C(=O)NCc4ccccc4)c(=N)n(CCc4cccs4)c3nc12 | 60 | 50 | – | –
4.9 | 5.3 | – | CCOC(=O)c1cc2c(=O)n3cccc(C)c3nc2n(CCc2cccs2)c1=N | 38 | 49 | – | –
– | – | – | O=C(O)c1cc2cnccc2n(CCc2ccccc2)c1=O | 21 | 15 | – | –
– | – | – | CCOC(=O)c1cc2cccnc2n(CCc2ccccc2)c1=O | 15 | 19 | – | –
0.8 | 1.5 | – | CCOC(=O)c1cc2c(=O)n3cccc(C)c3nc2n(CCc2ccc(C)cc2)c1=N | 51 | 49 | – | –
– | – | – | Cc1cccn2c(=O)c3cc(C(=O)O)c(=N)n(Cc4ccco4)c3nc12 | 24 | 16 | – | –
0.8 | 1.6 | – | CCOC(=O)c1cc2c(=O)n3cccc(C)c3nc2n(CCc2ccc(Cl)cc2)c1=N | 42 | 48 | – | –
– | – | – | Cc1cccn2c(=O)c3cc(C(=O)NCCc4ccc(F)cc4)c(=N)n(CCc4cccs4)c3nc12 | 12 | 21 | – | –
– | – | – | CCOC(=O)c1cc2c(=O)n3cccc(C)c3nc2n(-c2ccccc2)c1=N | 51 | 10 | – | –
– | – | – | Cc1cccn2c(=O)c3cc(C(=O)NCCCN4CCOCC4)c(=N)n(CCc4ccccc4F)c3nc12 | 61 | 74 | – | –
– | – | – | Cc1cccn2c(=O)c3cc(C(=O)O)c(=N)n(-c4ccc(F)cc4)c3nc12 | 18 | 33 | – | –
– | – | – | N=c1c(C(=O)NCCCN2CCOCC2)cc2c(=O)n3ccccc3nc2n1CCc1cccs1 | 62 | 56 | – | –
– | – | – | Cc1cccn2c(=O)c3cc(C(=O)O)c(=N)n(Cc4ccccc4)c3nc12 | 20 | 32 | – | –
– | – | – | O=C(NCCc1ccc(F)cc1)c1cc2cccnc2n(CCc2ccccc2)c1=O | 8 | 14 | – | –
– | – | – | CCN(CC)CCn1c(=N)c(C(=O)NCCCN2CCOCC2)cc2c(=O)n3cccc(C)c3nc21 | 86 | 89 | 5.46 | 5.41
3.1 | 3.3 | – | Cc1cccn2c(=O)c3cc(C(=O)NCCN4CCOCC4)c(=N)n(CCc4cccs4)c3nc12 | 86 | 82 | – | –
1.7 | 1.9 | – | CCOC(=O)c1cc2c(=O)n3cccc(C)c3nc2n(-c2ccc(F)cc2)c1=N | 33 | 16 | – | –
– | – | – | Cc1cccn2c(=O)c3cc(C(=O)O)c(=N)n(CCc4ccc(Cl)cc4)c3nc12 | 57 | 30 | – | –
